According to ChEMBL document CHEMBL1949528, “New inhibitor of 3-phosphoinositide dependent protein kinase-1 identified from virtual screening” (Bioorg Med Chem Lett, 2012):

Tests used:
[1] = molecular target: T1, 3-phosphoinositide-dependent protein kinase 1 (Homo sapiens, UniProt O15530); assay: Inhibition of recombinant PDK1 using P2925 peptide as substrate by fluorescence polarization assay
T1 sequence (O15530 whole entry): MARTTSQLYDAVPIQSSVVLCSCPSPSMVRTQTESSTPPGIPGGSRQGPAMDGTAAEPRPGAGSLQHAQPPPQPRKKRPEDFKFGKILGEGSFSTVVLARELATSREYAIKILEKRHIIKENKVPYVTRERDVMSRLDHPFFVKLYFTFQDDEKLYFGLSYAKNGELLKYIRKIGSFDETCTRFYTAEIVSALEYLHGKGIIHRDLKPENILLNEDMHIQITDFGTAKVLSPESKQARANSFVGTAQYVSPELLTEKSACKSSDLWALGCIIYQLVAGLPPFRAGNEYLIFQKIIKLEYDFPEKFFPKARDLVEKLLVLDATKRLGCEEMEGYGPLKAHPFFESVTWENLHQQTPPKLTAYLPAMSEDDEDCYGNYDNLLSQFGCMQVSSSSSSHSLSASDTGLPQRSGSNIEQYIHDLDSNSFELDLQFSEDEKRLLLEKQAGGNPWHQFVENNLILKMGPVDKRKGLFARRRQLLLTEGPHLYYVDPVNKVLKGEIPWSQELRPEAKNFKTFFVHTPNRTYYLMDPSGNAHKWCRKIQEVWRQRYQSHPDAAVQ
Method in brief: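 A fluorescence polarization kit assay. Recombinant PDK1 phosphorylates the substrate peptide with DMSO or inhibitor present. The phosphopeptide formed competes with a fluorescein-labeled phosphopeptide tracer for an anti-phosphothreonine antibody, and polarization is then read on a plate reader. A standard reference inhibitor was run alongside.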

[2] = test system: RPMI-8226; assay: Growth inhibition of human RPMI8226 cells after 48 hrs by sulforhodamine B assay; format: functional; details: RPMI-8226, 48 h
Method in brief: (§1)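 Run in the NCI-DTP 60-cell-line screen. Cells were exposed for 48 h to at least five 10-fold dilutions (0.01 to 100 μM). Cell growth was estimated by sulforhodamine B protein staining. Percentage growth at each level was taken from absorbances at time zero (Tz), of the untreated control (C) and of treated cells (Ti), as [(Ti-Tz)/(C-Tz)]*100.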

[3] = test system: HOP-92; assay: Growth inhibition of human HOP92 cells after 48 hrs by sulforhodamine B assay; format: functional; details: HOP-92, 48 h; method in brief: as §1
[4] = test system: KM12; assay: Growth inhibition of human KM12 cells after 48 hrs by sulforhodamine B assay; format: functional; details: KM12, 48 h; method in brief: as §1
[5] = test system: SF-268; assay: Growth inhibition of human SF268 cells after 48 hrs by sulforhodamine B assay; format: functional; details: SF-268, 48 h; method in brief: as §1
[6] = test system: SF-295; assay: Growth inhibition of human SF295 cells after 48 hrs by sulforhodamine B assay; format: functional; details: SF-295, 48 h; method in brief: as §1
[7] = test system: U-251; assay: Growth inhibition of human U251 cells after 48 hrs by sulforhodamine B assay; format: functional; details: U-251, 48 h; method in brief: as §1
[8] = test system: LOX IMVI; assay: Growth inhibition of human LOXIMVI cells after 48 hrs by sulforhodamine B assay; format: functional; method in brief: as §1
[9] = test system: OVCAR-3; assay: Growth inhibition of human OVCAR3 cells after 48 hrs by sulforhodamine B assay; format: functional; details: OVCAR-3, 48 h; method in brief: as §1
[10] = test system: RXF 393; assay: Growth inhibition of human RXF393 cells after 48 hrs by sulforhodamine B assay; format: functional; details: RXF 393, 48 h; method in brief: as §1
[11] = test system: PC-3; assay: Growth inhibition of human PC3 cells after 48 hrs by sulforhodamine B assay; format: functional; details: PC-3, 48 h; method in brief: as §1
[12] = test system: DU-145; assay: Growth inhibition of human DU145 cells after 48 hrs by sulforhodamine B assay; format: functional; details: DU-145, 48 h; method in brief: as §1
[13] = test system: Hs-578T; assay: Growth inhibition of human Hs578T cells after 48 hrs by sulforhodamine B assay; format: functional; method in brief: as §1
[14] = test system: Hs-578T; assay: Growth inhibition of human Hs578T cells at 10 uM after 48 hrs by sulforhodamine B assay; format: functional; details: read-out: GI
Method in brief: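 A single-concentration NCI-DTP test at 10 μM, run two times. After 48 h exposure, growth was read by sulforhodamine B staining and expressed as percentage growth, [(Ti-Tz)/(C-Tz)]*100, against time-zero and untreated-control absorbances. Growth inhibition is reported as 100 minus percentage growth.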

IC50 [1]: 0.2 µM | GI50 [2]: 3.54 µM | GI50 [7]: 9.88 µM | GI50 [9]: 2.02 µM | GI50 [11]: 6.02 µM | GI50 [12]: 5.39 µM
SMILES: CCOC(=O)c1ccc(Nc2cc(C)nc(Nc3ccc(C(=O)OCC)cc3)n2)cc1
GI50 [3]: 3.25 µM | GI50 [4]: 3.62 µM | GI50 [5]: 3.8 µM | GI50 [6]: 8.64 µM | GI50 [8]: 7.24 µM | GI50 [10]: 5.05 µM | GI50 [13]: < 10 µM | inhibition of growth at 10 µM [14]: 67%
